Assay results of several laboratories.
Lines come from different studies, so protocols differ. Values after ≈ are worked out from the molar mass of the structure shown.

| SMILES | target or system | test | system | setting | endpoint | value |
| --- | --- | --- | --- | --- | --- | --- |
| CCCCCCC/C=C/C(=O)N1C(=O)/C(=C(\O)c2ccc(OCOCCOC)cc2)C(=O)C1CC(C)C (stereo not shown) | Burkholderia cepacia | microbial growth | ATCC25416 |  | MIC | > 200 µg/mL |
| OCCOCCN1CCN(C(c2ccccc2)c2ccc(Cl)cc2)CC1 (stereo not shown) | human PBMC | cell migration |  | 10 µM | inhibition | 7% |
| C[C@]12CCC(=O)C(O)=C1CC[C@@H]1[C@@H]2CC[C@]2(C)C(=O)CC[C@@H]12 | CAL-27 | cell growth or viability |  | 72 h | IC50 | > 20 µM |
| CCCCCCC/C=C/C(=O)N1C(=O)/C(=C(\O)CCCC)C(=O)C1CC(C)C (stereo not shown) | Burkholderia cepacia | microbial growth | ATCC25416 |  | MIC | > 200 µg/mL |
| NS(=O)(=O)c1cc(C(=O)O)c(NCc2ccco2)cc1Cl | human PBMC | cell migration |  | 10 µM | inhibition | 89% |
| O=c1ccc2ccc3occc3c2o1 |  | tubulin polymerisation, inhibitor |  | 10 µM | inhibition | 57.1% |
| CCCCCCC/C=C/C(=O)N1C(=O)/C(=C(/C)O)C(=O)C1CCCCN (stereo not shown) | Burkholderia cepacia | microbial growth | ATCC25416 |  | MIC | > 200 µg/mL |
| CCC1(c2ccc(N)cc2)CCC(=O)NC1=O (stereo not shown) | MCF-10A | cell growth or viability, CCK-8 |  | 48 h | IC50 | > 50 µM |
| Cc1cc(C)c(-n2ccn(-c3c(C)cc(C)cc3C)c2=[Se])c(C)c1 | HCT-15 | cell growth or viability, MTT |  | 72 h | IC50 | 10.7 µM |
| O=C(Oc1ccc(Cl)cc1)[c-]1cccc1.[Fe+2].c1cc[cH-]c1 | MCF-10A | cell growth or viability, MTT |  | 72 h | IC50 | 500 µM |
| CN[C@@H]1[C@H](O)[C@H](NC)[C@H]2O[C@@]3(O)C(=O)C[C@@H](C)O[C@H]3O[C@@H]2[C@H]1O | Burkholderia cepacia | microbial growth, broth dilution | ATCC25416 |  | MIC | 50 µg/mL (≈ 150 µM) |
| C=C(CCC=C(C)C)[C@H]1CC[C@H]2[C@@H]3CC=C4C[C@@H](O)CC[C@]4(C)[C@H]3CC[C@]12C | Leishmania mexicana | parasite growth |  | 48 h, promastigote | IC50 | > 262 µM |
| O=C(N/N=C1\C(=O)N(Cc2ccccc2)c2ccc(Cl)cc21)c1cc2ccccc2[nH]1 | MCF-10A | cell growth or viability |  | 72 h | IC50 | 2 µM |
